Source: ChEMBL document CHEMBL4043082, “Clerodane Diterpenoid Glucosides from the Stems of Tinospora sinensis” (J Nat Prod, 2017)

What was measured:
N9 = experiment: Inhibition of LPS-induced nitric oxide production in mouse N9 cells by Griess reaction based assay; assay type: functional, cell-based
Outline: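 N9 microglial cells activated with LPS; nitrite accumulation in culture supernatants measured by Griess reaction; microglial cell viability checked in parallel by MTT assay.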

HeLa = experiment: Cytotoxicity against human HeLa cells assessed as reduction in cell viability incubated for 48 hrs by MTT assay; assay type: functional, cell-based
Outline: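 HeLa cells seeded at 8 × 10^3 per well, exposed in triplicate to 2.5, 5, 10, 20 and 50 μM of each compound at 37 °C for 48 h; doxorubicin as positive control. MTT (5 mg/mL) added for 4 h, formazan dissolved in DMSO, absorbance at 570 nm; IC50 by Logit method.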

Row | Structure (SMILES) | IC50 (N9) | IC50 (HeLa)
1 | COc1cccc2c1C(=O)c1c(O)c3c(c(O)c1C2=O)C[C@@](O)(C(=O)CO)C[C@@H]3O[C@H]1C[C@H](N)[C@H](O)[C@H](C)O1 [DOXORUBICIN] |  | 0.32 µM
2 | C[C@@]12C[C@@H](c3ccoc3)OC(=O)[C@]1(O)CC[C@H]1[C@H]2[C@@H](O)[C@@H](O)C[C@H]1O[C@@H]1O[C@H](CO)[C@@H](O)[C@H](O)[C@H]1O | ≥ 100 µM | 8.35 µM
3 | C[C@@]12CC[C@@]3(O)C(=O)O[C@H](c4ccoc4)C[C@@]3(C)[C@@H]1[C@@H](O[C@@H]1O[C@H](CO)[C@@H](O)[C@H](O)[C@H]1O)C=CC2=O | ≥ 100 µM | ≥ 10 µM
4 | CC(=O)O[C@@H]1[C@@H]2[C@H](CC[C@@]3(O)C(=O)O[C@H](c4ccoc4)C[C@@]23C)[C@H](O[C@@H]2O[C@H](CO)[C@@H](O)[C@H](O)[C@H]2O)C[C@@H]1OC(C)=O | ≥ 100 µM | ≥ 10 µM
5 | COc1cc(/C=C/C(=O)O[C@@H]2CC[C@H](O)[C@@H]3[C@@H]2CC[C@@]2(O)C(=O)O[C@H](c4ccoc4)C[C@@]32C)ccc1O[C@@H]1O[C@H](CO)[C@@H](O)[C@H](O)[C@H]1O | ≥ 100 µM | ≥ 10 µM
6 | COc1cc(/C=C/C(=O)O[C@@H]2C[C@H](OC(C)=O)[C@H](O)[C@@H]3[C@@H]2CC[C@@]2(O)C(=O)O[C@H](c4ccoc4)C[C@@]32C)ccc1O[C@@H]1O[C@H](CO)[C@@H](O)[C@H](O)[C@H]1O | ≥ 100 µM | ≥ 10 µM
7 | COc1cc(/C=C/C(=O)O[C@H]2C[C@H](O)[C@H](O)[C@@H]3[C@@H]2CC[C@@]2(O)C(=O)O[C@H](c4ccoc4)C[C@@]32C)ccc1O[C@@H]1O[C@H](CO)[C@@H](O)[C@H](O)[C@H]1O | ≥ 100 µM | ≥ 10 µM

The next lines start with results.

Row | IC50 (N9) | Structure (SMILES) | IC50 (HeLa)
8 | ≥ 100 µM | COc1cc(/C=C/C(=O)O[C@@H]2C[C@H](O)[C@H](OC(C)=O)[C@@H]3[C@@H]2CC[C@@]2(O)C(=O)O[C@H](c4ccoc4)C[C@@]32C)ccc1O[C@@H]1O[C@H](CO)[C@@H](O)[C@H](O)[C@H]1O | ≥ 10 µM
9 | ≥ 100 µM | C[C@@]12C[C@@H](c3ccoc3)OC(=O)[C@]1(O)CC[C@]1(C)[C@H]2[C@H]2C=C[C@]1(O[C@@H]1O[C@H](CO)[C@@H](O)[C@H](O)[C@H]1O)C(=O)O2 | ≥ 10 µM
10 | ≥ 100 µM | CC(=O)O[C@H]1C[C@@H](O[C@@H]2O[C@H](CO)[C@@H](O)[C@H](O)[C@H]2O)[C@H]2CC[C@@]3(O)C(=O)O[C@H](c4ccoc4)C[C@@]3(C)[C@@H]2[C@H]1O | ≥ 10 µM
11 | ≥ 100 µM | COc1cc(/C=C\C(=O)O[C@@H]2C[C@H](OC(C)=O)[C@H](O)[C@@H]3[C@@H]2CC[C@@]2(O)C(=O)O[C@H](c4ccoc4)C[C@@]32C)ccc1O[C@@H]1O[C@H](CO)[C@@H](O)[C@H](O)[C@H]1O | ≥ 10 µM
12 | ≥ 100 µM | COc1cc(/C=C/C(=O)O[C@@H]2C[C@H](O)[C@H](O)[C@@H]3[C@@H]2CC[C@@]2(O)C(=O)O[C@H](c4ccoc4)C[C@@]32C)ccc1O[C@@H]1O[C@H](CO)[C@@H](O)[C@H](O)[C@H]1O | ≥ 10 µM
13 | ≥ 100 µM | CC(=O)O[C@@H]1[C@@H]2[C@H](CC[C@@]3(O)C(=O)O[C@H](c4ccoc4)C[C@@]23C)[C@H](O[C@@H]2O[C@H](CO)[C@@H](O)[C@H](O)[C@H]2O)C[C@@H]1O | ≥ 10 µM
14 | ≥ 100 µM | COc1cc(/C=C/C(=O)O[C@H]2C[C@H](OC(C)=O)[C@H](O)[C@@H]3[C@@H]2CC[C@@]2(O)C(=O)O[C@H](c4ccoc4)C[C@@]32C)ccc1O[C@@H]1O[C@H](CO)[C@@H](O)[C@H](O)[C@H]1O | ≥ 10 µM
